Measured values from ChEMBL document CHEMBL1821564, “3-Acetyl-2,5-diaryl-2,3-dihydro-1,3,4-oxadiazoles: a new scaffold for the selective inhibition of monoamine oxidase B” (J Med Chem, 2011).
pIC50: −log10 of the molar value.

Assays:
[1] = target: T1, Amine oxidase [flavin-containing] A (Homo sapiens, UniProt P21397); assay: Inhibition of human recombinant MAO-A activity expressed in BTI-TN-5B1-4 insect cells at 100 uM using p-tyramine substrate by Amplex Red MAO assay; conditions: bti-tn-5b1-4, 100 µM
T1 sequence (P21397 whole entry): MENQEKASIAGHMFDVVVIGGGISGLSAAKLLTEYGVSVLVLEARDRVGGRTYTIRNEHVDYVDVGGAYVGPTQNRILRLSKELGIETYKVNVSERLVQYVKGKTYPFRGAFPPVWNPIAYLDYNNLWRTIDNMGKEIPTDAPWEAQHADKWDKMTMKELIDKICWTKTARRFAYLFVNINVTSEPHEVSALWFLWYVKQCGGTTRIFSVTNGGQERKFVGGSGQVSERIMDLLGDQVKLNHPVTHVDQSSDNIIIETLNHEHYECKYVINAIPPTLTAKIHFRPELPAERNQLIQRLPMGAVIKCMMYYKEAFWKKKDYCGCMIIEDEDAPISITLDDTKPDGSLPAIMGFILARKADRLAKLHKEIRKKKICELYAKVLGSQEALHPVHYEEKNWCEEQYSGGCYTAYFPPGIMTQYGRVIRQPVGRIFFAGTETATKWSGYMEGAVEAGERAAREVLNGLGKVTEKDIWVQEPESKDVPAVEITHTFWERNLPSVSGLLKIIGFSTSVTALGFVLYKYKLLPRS
Outline: (§1)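 Microsomal hMAO-A or hMAO-B from baculovirus-infected BTI-TN-5B1-4 insect cells, with p-tyramine substrate. H2O2 production was read with the Amplex Red reagent. Highest concentration tested was 100 μM, limited by precipitation. Compounds were checked for no direct reaction with Amplex Red. IC50 is the mean ± SEM of five experiments.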

[2] = target: T2, Amine oxidase [flavin-containing] B (Homo sapiens, UniProt P27338); assay: Inhibition of human recombinant MAO-B expressed in BTI-TN-5B1-4 insect cells using p-tyramine substrate by Amplex Red MAO assay; outline: as §1
T2 sequence (P27338 whole entry): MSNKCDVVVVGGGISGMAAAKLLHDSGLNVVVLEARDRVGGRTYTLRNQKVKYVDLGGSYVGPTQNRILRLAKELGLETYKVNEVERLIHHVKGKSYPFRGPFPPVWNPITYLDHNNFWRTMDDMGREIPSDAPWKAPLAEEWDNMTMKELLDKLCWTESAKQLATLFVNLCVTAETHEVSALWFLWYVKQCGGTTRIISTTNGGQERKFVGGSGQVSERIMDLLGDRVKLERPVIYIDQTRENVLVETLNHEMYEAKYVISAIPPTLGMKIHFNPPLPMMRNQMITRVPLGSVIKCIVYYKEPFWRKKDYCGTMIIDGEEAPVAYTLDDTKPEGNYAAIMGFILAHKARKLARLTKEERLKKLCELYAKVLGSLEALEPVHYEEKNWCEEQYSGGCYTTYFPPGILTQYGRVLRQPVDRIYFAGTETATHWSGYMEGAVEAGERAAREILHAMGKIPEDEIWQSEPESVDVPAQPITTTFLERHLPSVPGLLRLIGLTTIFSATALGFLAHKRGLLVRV

Homo sapiens = species: Homo sapiens; assay: Selectivity index, ratio of IC50 for human recombinant MAO-A to IC50 for human recombinant MAO-B
[3] = target: T2, Amine oxidase [flavin-containing] B; assay: Inhibition of human recombinant MAO-B expressed in BTI-TN-5B1-4 insect cells at 100 uM using p-tyramine substrate by Amplex Red MAO assay; conditions: bti-tn-5b1-4, 100 µM; outline: as §1

| Structure (SMILES) | inhibition (INH) [1] | pIC50 [2] | Ratio IC50 (Homo sapiens) | inhibition (INH) [3] | pIC50 ([2]; bti-tn-5b1-4) |
| --- | --- | --- | --- | --- | --- |
| CC(=O)N1N=C(c2ccccc2)OC1c1ccc(N(C)C)cc1 (stereo not given) | Not Active |  |  | Not Active |  |
| CC(=O)N1N=C(c2ccccc2)O[C@@H]1c1ccc(C)cc1 | Not Active | 5.07 | > 12 |  |  |
| CC(=O)N1N=C(c2ccccc2)OC1c1ccc(C)cc1 (racemic) [listing 1 of 2 here] |  |  | > 5.2 |  |  |
| CC(=O)N1N=C(c2ccc(Br)cc2)OC1c1ccc(Cl)cc1 (stereo in doubt; 4s) [listing 1 of 2 here] |  |  | > 453 |  |  |
| CC(=O)N1N=C(c2ccc(Br)cc2)OC1c1ccc(Cl)cc1 (racemic) [listing 1 of 2 here] |  |  |  |  | 6.66 |
| CC(=O)N1N=C(c2ccccc2)OC1c1ccc(C)cc1 (stereo in doubt; 4y) [listing 1 of 2 here] |  |  | > 5.2 |  |  |
| CC(=O)N1N=C(c2ccccc2)O[C@H]1c1ccc(C)cc1 | Not Active |  |  | Not Active |  |
| CC(=O)N1N=C(c2ccncc2)OC1c1ccc(C)cc1 (stereo not given) | Not Active |  |  | Not Active |  |
| CC(=O)N1N=C(c2ccccc2)OC1c1ccc(C)cc1 (racemic) [listing 2 of 2 here] |  |  |  |  | 4.71 |
| COc1ccc(C2OC(c3ccncc3)=NN2C(C)=O)cc1 (stereo not given) | Not Active |  |  | Not Active |  |
| COc1ccc(C2OC(c3ccccc3)=NN2C(C)=O)cc1 (stereo not given) | Not Active | 5.29 | > 19 |  |  |
| CC(=O)N1N=C(c2ccc(Br)cc2)OC1c1ccc(Cl)cc1 (stereo in doubt; 4s) [listing 2 of 2 here] | Not Active | 6.66 |  |  |  |
| CC(=O)N1N=C(c2ccc(Cl)cc2)O[C@@H]1c1ccc(Cl)cc1 | Not Active | 7.00 | > 994 |  |  |
| CC(=O)N1N=C(c2ccccc2)OC1c1ccccc1 (stereo not given) | Not Active |  |  | Not Active |  |
| CC(=O)N1N=C(c2ccc(Br)cc2)OC1c1ccc(Cl)cc1 (racemic) [listing 2 of 2 here] |  |  | > 453 |  |  |
| CC(=O)N1N=C(c2ccc(Cl)cc2)O[C@H]1c1ccc(Cl)cc1 | Not Active |  |  | Not Active |  |
| CC(=O)N1N=C(c2ccc(C)cc2)OC1c1ccccc1 (stereo not given) | Not Active |  |  | Not Active |  |
| CC(=O)N1N=C(c2ccccc2)OC1c1ccc(C)cc1 (stereo in doubt; 4y) [listing 2 of 2 here] | Not Active | 4.71 |  |  |  |
| CC(=O)N1N=C(c2ccc(Cl)cc2)OC1c1ccc(Cl)cc1 (racemic) [listing 2 of 2 here] |  |  |  |  | 6.94 |
| CC(=O)N1N=C(c2ccccc2)OC1c1ccc([N+](=O)[O-])cc1 (stereo not given) | Not Active |  |  | Not Active |  |
| COc1ccc(C2OC(c3ccc(C)cc3)=NN2C(C)=O)cc1OC (stereo not given) | Not Active |  |  | Not Active |  |
| CC(=O)N1N=C(c2ccncc2)OC1c1ccc(Cl)cc1Cl (stereo not given) | Not Active |  |  | Not Active |  |

Results, then the molecule that gave them:

| inhibition (INH) [1] | pIC50 [2] | Ratio IC50 (Homo sapiens) | inhibition (INH) [3] | pIC50 ([2]; bti-tn-5b1-4) | Structure (SMILES) |
| --- | --- | --- | --- | --- | --- |
| Not Active | 4.13 | > 1.34 |  |  | COc1ccc(C2OC(c3ccc(C)cc3)=NN2C(C)=O)cc1 (stereo not given) |
|  |  | > 867 |  |  | CC(=O)N1N=C(c2ccc(Cl)cc2)OC1c1ccc(Cl)cc1 (stereo in doubt; 4p) [listing 1 of 2 here] |
| Not Active |  |  | Not Active |  | CC(=O)N1N=C(c2ccc(C)cc2)OC1c1ccc(Cl)cc1 (stereo not given) |
| Not Active | 7.08 | > 1210 |  |  | CC(=O)N1N=C(c2ccc(Br)cc2)O[C@@H]1c1ccc(Cl)cc1 |
|  |  | > 867 |  |  | CC(=O)N1N=C(c2ccc(Cl)cc2)OC1c1ccc(Cl)cc1 (racemic) [listing 1 of 2 here] |
| Not Active |  |  | Not Active |  | CC(=O)N1N=C(c2ccccc2)OC1c1ccc(Cl)cc1 (stereo not given) |
| Not Active |  |  | Not Active |  | CC(=O)N1N=C(c2ccncc2)OC1c1ccc(Cl)cc1 (stereo not given) |
| Not Active |  |  | Not Active |  | CC(=O)N1N=C(c2ccc(Br)cc2)O[C@H]1c1ccc(Cl)cc1 |
| Not Active |  |  | Not Active |  | COc1ccc(C2=NN(C(C)=O)C(c3ccc(Cl)cc3)O2)cc1 (stereo not given) |
| Not Active |  |  | Not Active |  | CC(=O)N1N=C(c2ccc(C)cc2)OC1c1ccc(N(C)C)cc1 (stereo not given) |
| Not Active |  |  | Not Active |  | COc1ccc(C2OC(c3ccncc3)=NN2C(C)=O)cc1OC (stereo not given) |
| Not Active |  |  | Not Active |  | CC(=O)N1N=C(c2ccncc2)OC1c1ccccc1 (stereo not given) |
| Not Active | 6.94 |  |  |  | CC(=O)N1N=C(c2ccc(Cl)cc2)OC1c1ccc(Cl)cc1 (stereo in doubt; 4p) [listing 2 of 2 here] |
| Not Active | 4.33 | > 2.14 |  |  | CC(=O)N1N=C(c2ccncc2)OC1c1ccc(N(C)C)cc1 (stereo not given) |
| Not Active |  |  | Not Active |  | CC(=O)N1N=C(c2ccc(C)cc2)OC1c1ccc(Cl)cc1Cl (stereo not given) |
| Not Active | 5.02 | > 10 |  |  | CC(=O)N1N=C(c2ccccc2)OC1c1ccc(F)cc1 (stereo not given) |
| Not Active | 4.18 | > 1.5 |  |  | CC(=O)N1N=C(c2ccc(C)cc2)OC1c1ccc(C)cc1 (stereo not given) |
| Not Active | 6.91 | > 822 |  |  | CC(=O)N1N=C(c2ccc([N+](=O)[O-])cc2)OC1c1ccc(Cl)cc1 (stereo not given) |
